In the array DNA melting data of Ke et al. (doi:10.1101/2024.01.08.574731):

Assays:
[1] = folding enthalpy; higher = less favourable; fluorescence melt of hairpins on a sequencing array, two-state fit; details: sodium 0.088 M
How it was run: (§1)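 Folding enthalpy and melting temperature were estimated with bootstrapped two-state fits and combined across four replicates by inverse-variance weighting, with fitted temperatures raised by 9.35 °C to match UV melts. The data were Cy3 fluorescence of library hairpins, with annealed Cy3 and quencher oligos, on a sequenced MiSeq flow cell in 50 mM Na-HEPES pH 8.0, 25 mM NaCl, imaged in 2.5 °C steps up to 60 °C and normalised to pre-quench Cy3 and control constructs.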

[2] = melting temperature; fluorescence melt of hairpins on a sequencing array, two-state fit, raised by 9.35 °C to match UV melts; details: sodium 0.088 M
How it was run: as §1

| Sequence | folding enthalpy [1] [kcal/mol] | Tm [2] [°C] |
| --- | --- | --- |
| GGGTCTGGAAACGGACCC (((((.(....).))))) | -51.6 | 59.3 |
| GCTCATCGAAAGATTAGC (((.(((....))).))) | -34.5 | 42.8 |
| GAAACGCGAAAGCGCTTC (((.(((....))).))) | -18.7 | 51.5 |
| GTTAGGGGAAACCCTGAC ((.((((....)))).)) | -28.4 | 45.6 |
| GCCGCTTCGAAAGAAGGC (((..(((....)))))) | -13.2 | 49.7 |
| GCAGCCGAAAGGCATTGC ((((((....)))..))) | -15.6 | 41.5 |
| GGCTTGGGAAACCAGGTC (.(.(((....))).).) | -23.2 | 37 |
| GCAAACGAAAGTTTTGC ((((((....))).))) | -28.5 | 49.4 |
| GTCGTCGAAAGACGGGAC ((((((....)))..))) | -10.3 | 41.4 |
| GATCCTATTGAGGATC ((((((....)))))) | -40.9 | 51.4 |
| GCTGCGCGAAAGCGATGC ((..(((....)))..)) | -18.6 | 58 |
| GCCACCGGAAACGGCAGC ((..(((....)))..)) | -15.6 | 31 |
| GCCAAGCGAAAGCGGGGC (((..((....))..))) | -28.6 | 68.3 |
| GACAATGGAAACATTGTC (((((((....))))))) | -47.7 | 57 |
| GCGTAAGGAAACTTACAC (.(((((....))))).) | -18.4 | 33.4 |
| GCACAACGAAAGTTTGC (((.(((....)))))) | -25.6 | 44.5 |
| GCCATGGAAACATGGC ((((((....)))))) | -34 | 67.7 |
| GATCTACGCTTAGATC ((((((....)))))) | -35.4 | 43.4 |
| GTGTTGGGAAACCGACAC ((((.((....)).)))) | -45.5 | 53.6 |
| AACACGAAAGTGTT (((((....))))) | -18.9 | 56.8 |
| GATCTACTCGTAGATC ((((((....)))))) | -50.1 | 53.8 |
| GGTGCCCGAAAGGGAACC (((.(((....))).))) | -35.8 | 65.1 |
| GCACACGAAAGTGATTGC ((((((....)))..))) | -18.5 | 39.8 |

| Sequence | folding enthalpy [1] [kcal/mol] | Tm [2] [°C] |
| --- | --- | --- |
| GCTATGGGAAACCGTAGC ((((.((....)).)))) | -44.1 | 51.9 |
| GGTGTGGGAAACTACACC (((((.(....).))))) | -46.6 | 52.6 |
| GTTCCGGGAAACCGGGAC ((.((((....)))).)) | -35.5 | 57.4 |
| GGCAACGAAAGTTCGGCC ((((((....)))..))) | -25.2 | 44.4 |
| GCGAGTCCTCGC ((((....)))) | -30.2 | 56.2 |
| GTGCGACGAAAGTCCCAC (((.(((....))).))) | -30.8 | 47.4 |
| GTGGGAGGAAACCCCCAC (((((.(....).))))) | -38.8 | 50.3 |
| GCCCCGCGAAAGCTGAGC ((.(.((....)).).)) | -10.7 | 35 |
| GCGCAGCGAAAGCTTGGC ((..(((....)))..)) | -6.35 | 38.5 |
| GGGTGCGGAAACACACCC (((((.(....).))))) | -37.6 | 54.8 |
| GATCCCGACGGGATC ((((((...)))))) | -28.4 | 68 |
| GCGCCTTCGAAAGAACGC (((..(((....)))))) | -19.2 | 38.6 |
| GGCTCCGAAAGGACGCC ((((((....))).))) | -29.1 | 59.9 |
| GAAACGCGAAAGCGGTTC (((.(((....))).))) | -27.2 | 66.3 |
| GCTACGCGAAAGCGCAGC (((.(((....))).))) | -32.5 | 55.7 |
| GATCAATTGGTTGATC ((((((....)))))) | -40.5 | 45.8 |
| GCTGGCCCGAAAGGGAGC (((..(((....)))))) | -12.7 | 44 |
| GATCTGCATGCAGATC ((((((....)))))) | -46.5 | 62.4 |
| GGTTTGGGAAACCAGACC (((.(((....))).))) | -33.1 | 47.8 |
| GATGTCGGAAACGGTATC (((..((....))..))) | -21.2 | 31.6 |
| GATCCCGTCTGGGATC ((((((....)))))) | -39.2 | 65.5 |
| GGTAGGGGAAACCCTATC (.(((((....))))).) | -24.4 | 44.3 |
| GCACGCCGAAAGGCTTGC (((.(((....))).))) | -28.7 | 58.3 |

| Sequence | folding enthalpy [1] [kcal/mol] | Tm [2] [°C] |
| --- | --- | --- |
| GGCAACTCGAAAGAGGCC (((..(((....)))))) | -22.7 | 48.8 |
| GTAGCCGAAAGGCGTAC ((((((....))).))) | -15.7 | 57.5 |
| GTAAAGCCGAAAGGCTAC (((..(((....)))))) | -8.48 | 35.5 |
| GGGGTCGAAAGACATCCC ((((((....)))..))) | -17.1 | 46.5 |
| GCCAATGGAAACATTAGC ((.((((....)))).)) | -17.4 | 32.1 |
| GGCCGACGAAAGTCTGCC (((.(((....))).))) | -51.3 | 56.2 |
| GACGGTGGAAACACTGTC (((.(((....))).))) | -45.8 | 52.1 |
| GGAGGCGAAAGCCCCTCC ((((((....)))..))) | -12.6 | 59.1 |
| GACGTGCGAAAGCAAGTC (((.(((....))).))) | -31.5 | 60.5 |
| GTAGGCGAAAGCCTGTAC ((((((....)))..))) | -9.44 | 34.6 |
| GACAGCGGAAACGCCGTC (((.(((....))).))) | -18.6 | 50.6 |
| GCTATCGAAAGATCAAGC ((((((....)))..))) | -18.3 | 30.8 |
| GGAAATGCGAAAGCATCC (((..(((....)))))) | -11.7 | 37.1 |
| GGAACCGGAAACGATTCC ((((.((....)).)))) | -31.3 | 42.8 |
| GCCCAGCGAAAGCTCAGC ((..(((....)))..)) | -8.74 | 32.6 |
| GGAGGAACGAAAGTTTCC (((..(((....)))))) | -16.2 | 30.4 |
| GAAATTGAAAAATTTC ((((((....)))))) | -23.6 | 40.3 |
| GACAATCCGAAAGGAGTC (((..(((....)))))) | -17.2 | 32.7 |
| GGCAAGGGAAACCCTGCC ((((.((....)).)))) | -38.6 | 53.2 |
| GGTCCAGGAAACCGAACC (((.(.(....).).))) | -10 | 25.7 |
| GATCGGCAGCCCGATC ((((((....)))))) | -36.1 | 54.9 |
| GCACCCGGAAACGAGCGC ((.(.((....)).).)) | -29.2 | 34.7 |
| GTGAAGTCGAAAGACCAC (((..(((....)))))) | -23.9 | 38.3 |

| Sequence | folding enthalpy [1] [kcal/mol] | Tm [2] [°C] |
| --- | --- | --- |
| GAACGGGGAAACCCGCTC ((.((((....)))).)) | -16.3 | 45.3 |
| GTCTGGGCGAAAGCCGAC (((..(((....)))))) | -14.6 | 44.4 |
| GATCAAGGGTTTGATC ((((((....)))))) | -26.2 | 43 |
| GATCTTGTTAAAGATC ((((((....)))))) | -37.3 | 53.7 |
| GATATAGAAATATATC ((((((....)))))) | -15 | 31.8 |
| GCCTGAGCGAAAGCTGGC (((..(((....)))))) | -25.7 | 52.6 |
| GGGTGTGGAAACACGCCC (((.(((....))).))) | -39.6 | 62.5 |
| CGCGGATGGCTCCGCG ((((((....)))))) | -30.6 | 68.9 |
| GATCTTGCTTAAGATC ((((((....)))))) | -38 | 44 |
| GCTAGGCGAAAGCCTCGC ((.((((....)))).)) | -17.8 | 58.9 |
| GCAGCAGGAAACCGCTAC (.(((.(....).))).) | -14.6 | 28.1 |
| GGGATGGAAACATCCC ((((((....)))))) | -41.4 | 60.7 |
| GGAAAGACGAAAGTCTCC (((..(((....)))))) | -14.5 | 36.4 |
| GATCACTTGGGTGATC ((((((....)))))) | -40 | 57.1 |
| GAGTGGCGAAAGCCCCTC (((.(((....))).))) | -19.9 | 48.3 |
| GAGCGGCGAAAGCCACTC (((.(((....))).))) | -24.5 | 58 |
| GATCGGAAGCCCGATC ((((((....)))))) | -36.5 | 54.1 |
| GGACCACGAAAGTGCTCC (((.(((....))).))) | -25.9 | 41.5 |
| GACCCTGAAAAGGGTC ((((((....)))))) | -33.7 | 67.5 |
| GGGATCGAAAGATATCCC ((((((....)))..))) | -25 | 39.8 |
| GACCCGGGAAACCGGACC (..((((....))))..) | -10.3 | 30.3 |
| GTATGACGAAAGTCGTAC (((.(((....))).))) | -30.3 | 53.8 |
| GATCCAGGGTTGGATC ((((((....)))))) | -34.2 | 50.8 |
